Legend:
Prostacyclin receptor [1] = biological target: T1, Prostacyclin receptor (Homo sapiens, UniProt P43119); assay: Antagonist activity at human IP receptor in HEL 92.1.7 cells assessed as inhibition of iloprost-induced cAMP production; type: functional, cell-based
Summary of the method: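 HEL 92.1.7 cells cultured in RPMI with 10% FBS, 10 mM Hepes, 1 mM sodium pyruvate, penicillin/streptomycin. 5000 cells preincubated 15 min at 37 °C with compound in 5 mM Hepes, 0.05% BSA buffer. Stimulated with 0.01 μM iloprost for 15 min at 37 °C. cAMP read by LANCE TR-FRET kit. Data normalized to max/min controls; IC50 from curve fit.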

Prostacyclin receptor [2] = biological target: T1, Prostacyclin receptor; assay: Displacement of [3H]iloprost from IP receptor in human platelet membrane; type: cell membranes
Summary of the method: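 Filter binding with 0.01 μM [3H]-iloprost and 50 μg human platelet membranes. Incubated 1 h at room temperature in 20 mM Hepes, 5 mM MgCl2, pH 7.4, with or without compound. Compound serially diluted in DMSO, final DMSO 1–10%. Filtered, washed twice with PBS, counted by scintillation.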

[3] = Metabolic stability in human liver microsomes after 30 mins; type: ADME, Microsome; details: read-out: Stability
Summary of the method: (§1)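 Human or rat liver microsomes, […], incubated 30 min with compound; percent parent remaining.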

[4] = Metabolic stability in rat liver microsome after 30 mins; type: ADME; details: liver microsomes, read-out: Stability; summary of the method: as §1
Cytochrome P450 2D6 = Cytochrome P450 2D6 (Homo sapiens, UniProt P10635); assay: Inhibition of CYP2D6; type: ADME
Cytochrome P450 1A2 = biological target: T2, Cytochrome P450 1A2 (Homo sapiens, UniProt P05177); assay: Inhibition of CYP1A2; type: ADME
T2 sequence (P05177 whole entry): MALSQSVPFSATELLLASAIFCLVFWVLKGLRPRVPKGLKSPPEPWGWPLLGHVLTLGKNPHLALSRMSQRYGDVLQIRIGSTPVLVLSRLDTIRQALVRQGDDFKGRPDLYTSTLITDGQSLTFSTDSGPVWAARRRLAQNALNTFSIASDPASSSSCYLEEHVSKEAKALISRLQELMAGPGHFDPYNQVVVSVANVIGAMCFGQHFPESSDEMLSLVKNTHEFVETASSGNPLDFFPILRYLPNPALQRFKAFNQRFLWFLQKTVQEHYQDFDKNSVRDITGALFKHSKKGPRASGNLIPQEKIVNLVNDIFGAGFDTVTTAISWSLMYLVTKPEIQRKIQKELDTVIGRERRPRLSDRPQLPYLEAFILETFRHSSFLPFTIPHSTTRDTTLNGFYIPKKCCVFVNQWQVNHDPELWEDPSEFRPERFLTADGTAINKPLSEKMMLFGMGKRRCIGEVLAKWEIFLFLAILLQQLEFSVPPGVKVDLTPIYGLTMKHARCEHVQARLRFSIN

hERG (KCNH2) = hERG (KCNH2) (Homo sapiens, UniProt Q12809); assay: Inhibition of hERG at 20 uM by rubidium efflux assay; type: toxicity
Cytochrome P450 3A4 = Cytochrome P450 3A4 (Homo sapiens, UniProt P08684); assay: Inhibition of CYP3A4; type: ADME
[5] = Apparent permeability across Caco-2 cells; type: ADME, cell-based; details: human
Cytochrome P450 2C9 = Cytochrome P450 2C9 (Homo sapiens, UniProt P11712); assay: Inhibition of CYP2C9; type: ADME
[6] = biological target: Prostaglandin E2 receptor EP4 subtype (Homo sapiens, UniProt P35408); assay: Inhibition of human recombinant EP4 receptor expressed in 293EBNA cells; type: cell-based
Cytochrome P450 2C19 = Cytochrome P450 2C19 (Homo sapiens, UniProt P33261); assay: Inhibition of CYP2C19; type: ADME
[7] = biological target: Prostaglandin E2 receptor EP2 subtype (Homo sapiens, UniProt P43116); assay: Inhibition of human recombinant EP2 receptor expressed in 293EBNA cells; type: cell-based
Sequence of Prostaglandin E2 receptor EP2 subtype (P43116 whole entry): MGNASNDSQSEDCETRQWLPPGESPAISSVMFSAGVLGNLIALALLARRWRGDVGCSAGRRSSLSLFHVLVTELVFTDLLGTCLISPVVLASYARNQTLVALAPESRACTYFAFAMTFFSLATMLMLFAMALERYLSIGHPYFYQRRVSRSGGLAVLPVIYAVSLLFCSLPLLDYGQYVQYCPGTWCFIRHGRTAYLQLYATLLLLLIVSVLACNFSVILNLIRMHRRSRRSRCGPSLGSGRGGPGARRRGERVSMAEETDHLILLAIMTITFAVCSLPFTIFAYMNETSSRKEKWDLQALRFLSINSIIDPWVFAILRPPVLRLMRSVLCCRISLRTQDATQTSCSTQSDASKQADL

T1 sequence (P43119 whole entry): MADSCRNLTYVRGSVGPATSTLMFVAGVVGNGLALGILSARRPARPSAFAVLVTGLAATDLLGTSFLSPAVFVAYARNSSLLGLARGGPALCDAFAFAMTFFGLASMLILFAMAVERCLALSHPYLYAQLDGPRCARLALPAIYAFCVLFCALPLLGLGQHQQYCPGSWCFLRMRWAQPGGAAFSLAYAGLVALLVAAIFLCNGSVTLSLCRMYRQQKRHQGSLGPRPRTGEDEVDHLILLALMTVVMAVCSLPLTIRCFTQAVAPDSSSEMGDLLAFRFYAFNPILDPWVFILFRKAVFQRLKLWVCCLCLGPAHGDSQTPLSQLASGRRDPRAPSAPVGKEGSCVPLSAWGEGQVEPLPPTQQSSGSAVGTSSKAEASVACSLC
Sequence of hERG (KCNH2) (Q12809 whole entry): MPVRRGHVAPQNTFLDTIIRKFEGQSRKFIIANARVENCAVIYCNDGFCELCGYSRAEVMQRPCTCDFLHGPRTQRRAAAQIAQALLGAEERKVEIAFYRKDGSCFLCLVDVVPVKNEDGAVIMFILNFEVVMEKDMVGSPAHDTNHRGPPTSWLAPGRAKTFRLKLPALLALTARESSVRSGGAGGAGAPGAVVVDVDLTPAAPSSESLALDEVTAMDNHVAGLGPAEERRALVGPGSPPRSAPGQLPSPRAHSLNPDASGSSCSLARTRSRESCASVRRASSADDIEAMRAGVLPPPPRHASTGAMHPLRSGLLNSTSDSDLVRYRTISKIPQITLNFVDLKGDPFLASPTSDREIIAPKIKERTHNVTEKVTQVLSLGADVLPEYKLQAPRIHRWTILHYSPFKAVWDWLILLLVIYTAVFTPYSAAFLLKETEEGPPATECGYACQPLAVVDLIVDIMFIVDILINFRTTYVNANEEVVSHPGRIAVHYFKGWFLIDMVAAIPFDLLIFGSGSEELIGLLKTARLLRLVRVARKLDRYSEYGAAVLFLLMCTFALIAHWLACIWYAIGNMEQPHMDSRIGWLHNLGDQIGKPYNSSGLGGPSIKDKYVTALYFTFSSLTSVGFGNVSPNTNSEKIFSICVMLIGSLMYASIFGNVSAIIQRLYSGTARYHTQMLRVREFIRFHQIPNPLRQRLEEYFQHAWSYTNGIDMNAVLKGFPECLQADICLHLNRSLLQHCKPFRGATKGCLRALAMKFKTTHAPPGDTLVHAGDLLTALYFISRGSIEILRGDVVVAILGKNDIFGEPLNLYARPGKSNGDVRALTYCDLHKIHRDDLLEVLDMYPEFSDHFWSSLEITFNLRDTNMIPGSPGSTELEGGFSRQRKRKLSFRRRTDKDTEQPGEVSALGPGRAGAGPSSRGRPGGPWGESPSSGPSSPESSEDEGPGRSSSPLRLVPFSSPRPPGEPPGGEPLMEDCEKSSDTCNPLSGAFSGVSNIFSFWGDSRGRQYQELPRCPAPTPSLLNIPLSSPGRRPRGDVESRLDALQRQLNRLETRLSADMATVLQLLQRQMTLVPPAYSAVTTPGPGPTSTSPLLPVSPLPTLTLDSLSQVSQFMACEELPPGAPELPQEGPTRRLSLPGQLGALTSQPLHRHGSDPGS
Sequence of Cytochrome P450 3A4 (P08684 whole entry): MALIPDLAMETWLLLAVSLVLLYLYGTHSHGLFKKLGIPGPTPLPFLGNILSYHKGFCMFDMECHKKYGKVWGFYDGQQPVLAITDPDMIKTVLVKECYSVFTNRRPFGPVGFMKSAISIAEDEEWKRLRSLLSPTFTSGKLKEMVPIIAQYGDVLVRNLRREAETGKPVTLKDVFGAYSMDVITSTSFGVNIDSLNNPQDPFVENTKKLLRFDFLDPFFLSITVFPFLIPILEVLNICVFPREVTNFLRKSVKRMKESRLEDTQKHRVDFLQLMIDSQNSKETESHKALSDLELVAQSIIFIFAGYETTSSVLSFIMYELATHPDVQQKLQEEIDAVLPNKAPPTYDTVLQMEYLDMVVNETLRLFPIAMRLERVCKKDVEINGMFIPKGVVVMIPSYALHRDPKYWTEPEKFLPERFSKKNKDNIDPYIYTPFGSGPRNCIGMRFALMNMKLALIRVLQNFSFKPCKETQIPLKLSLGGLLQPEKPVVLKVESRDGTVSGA
Sequence of Prostaglandin E2 receptor EP4 subtype (P35408 whole entry): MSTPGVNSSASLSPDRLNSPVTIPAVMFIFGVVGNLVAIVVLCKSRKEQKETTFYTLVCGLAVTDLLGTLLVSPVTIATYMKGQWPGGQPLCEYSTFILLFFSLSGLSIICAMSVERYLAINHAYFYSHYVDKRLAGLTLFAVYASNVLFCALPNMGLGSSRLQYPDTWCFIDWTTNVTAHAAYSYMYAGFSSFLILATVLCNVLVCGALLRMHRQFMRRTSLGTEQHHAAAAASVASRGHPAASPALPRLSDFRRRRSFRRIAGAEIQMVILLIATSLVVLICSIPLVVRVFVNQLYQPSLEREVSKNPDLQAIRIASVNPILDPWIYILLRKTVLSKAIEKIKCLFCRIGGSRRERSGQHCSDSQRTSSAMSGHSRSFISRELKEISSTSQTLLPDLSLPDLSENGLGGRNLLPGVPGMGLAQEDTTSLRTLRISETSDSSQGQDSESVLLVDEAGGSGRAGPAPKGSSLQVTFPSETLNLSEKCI
Sequence of Cytochrome P450 2D6 (P10635 whole entry): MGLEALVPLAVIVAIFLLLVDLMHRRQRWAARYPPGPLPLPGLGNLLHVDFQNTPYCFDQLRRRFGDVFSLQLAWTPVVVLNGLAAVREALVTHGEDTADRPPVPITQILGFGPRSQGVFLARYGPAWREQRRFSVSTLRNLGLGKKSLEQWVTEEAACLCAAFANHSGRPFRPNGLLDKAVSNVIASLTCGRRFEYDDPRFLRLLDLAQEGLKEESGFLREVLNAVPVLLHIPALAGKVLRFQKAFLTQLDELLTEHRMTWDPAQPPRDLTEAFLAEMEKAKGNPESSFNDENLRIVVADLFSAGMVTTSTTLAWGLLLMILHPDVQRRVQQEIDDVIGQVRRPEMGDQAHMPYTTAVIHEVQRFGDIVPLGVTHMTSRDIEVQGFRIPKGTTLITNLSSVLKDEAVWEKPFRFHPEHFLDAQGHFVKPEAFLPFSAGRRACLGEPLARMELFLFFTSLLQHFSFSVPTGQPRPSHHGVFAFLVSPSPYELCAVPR
Sequence of Cytochrome P450 2C19 (P33261 whole entry): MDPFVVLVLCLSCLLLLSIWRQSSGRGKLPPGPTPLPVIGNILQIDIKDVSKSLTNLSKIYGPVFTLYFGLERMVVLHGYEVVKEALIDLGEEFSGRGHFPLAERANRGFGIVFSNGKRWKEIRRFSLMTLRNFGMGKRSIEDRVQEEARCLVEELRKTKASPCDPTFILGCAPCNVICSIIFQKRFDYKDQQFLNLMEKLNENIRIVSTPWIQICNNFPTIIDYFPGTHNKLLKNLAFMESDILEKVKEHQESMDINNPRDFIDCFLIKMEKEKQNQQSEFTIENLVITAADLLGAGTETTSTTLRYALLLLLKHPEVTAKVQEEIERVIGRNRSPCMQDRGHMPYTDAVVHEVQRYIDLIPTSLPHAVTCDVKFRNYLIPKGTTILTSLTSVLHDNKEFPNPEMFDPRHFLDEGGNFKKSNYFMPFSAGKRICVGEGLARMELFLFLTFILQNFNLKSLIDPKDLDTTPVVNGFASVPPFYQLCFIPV
Sequence of Cytochrome P450 2C9 (P11712 whole entry): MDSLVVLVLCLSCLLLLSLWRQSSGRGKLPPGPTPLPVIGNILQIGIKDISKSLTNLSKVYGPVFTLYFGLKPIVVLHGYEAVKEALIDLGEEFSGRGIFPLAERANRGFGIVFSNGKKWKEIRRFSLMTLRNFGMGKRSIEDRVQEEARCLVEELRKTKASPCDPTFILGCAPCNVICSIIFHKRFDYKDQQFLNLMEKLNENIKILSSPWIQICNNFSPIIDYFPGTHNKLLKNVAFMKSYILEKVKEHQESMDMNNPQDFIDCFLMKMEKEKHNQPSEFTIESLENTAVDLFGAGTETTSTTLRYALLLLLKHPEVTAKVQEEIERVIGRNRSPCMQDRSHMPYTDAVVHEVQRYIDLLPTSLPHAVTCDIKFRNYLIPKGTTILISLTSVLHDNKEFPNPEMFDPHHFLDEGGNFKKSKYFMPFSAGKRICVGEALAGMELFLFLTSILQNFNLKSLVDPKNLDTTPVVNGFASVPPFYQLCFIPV

Row | IC50 (Prostacyclin receptor [1]) | IC50 (Prostacyclin receptor [2]) | Compound | further results
1 | 3580 nM | 12400 nM | CC(=O)Nc1cccc(-c2ccc(Cc3ocnc3C(=O)N(C)C)cc2)c1 | 
2 | 138 nM | 721 nM | CC(=O)Nc1cccc(-c2ccc(Cc3ocnc3C(=O)NCCc3ccccc3)cc2)c1 | 
3 | 828 nM | 3480 nM | CC(=O)Nc1cccc(-c2ccc(Cc3ocnc3C(=O)Nc3ccccc3)cc2)c1 | 
4 | 2130 nM | 7160 nM | CC(=O)Nc1cccc(-c2ccc(Cc3ocnc3C(=O)N(C)CCc3ccccc3)cc2)c1 | 
5 | 51 nM | 53 nM | CC(=O)Nc1cccc(-c2ccc(Cc3ocnc3C(=O)NC[C@H](C)c3ccccc3)cc2)c1 | remaining at 0.5 h [3]: 12%; remaining at 0.5 h [4]: 11%
6 | 296 nM | 916 nM | CC(=O)Nc1cccc(-c2ccc(Cc3ocnc3C(=O)NC[C@@H](C)c3ccccc3)cc2)c1 | 
7 | 831 nM | 4200 nM | CC(=O)Nc1cccc(-c2ccc(Cc3ocnc3C(=O)N[C@H](Cc3ccccc3)C(=O)O)cc2)c1 | 
8 | 1010 nM | 7600 nM | CC(=O)Nc1cccc(-c2ccc(Cc3ocnc3C(=O)NCCc3ccccn3)cc2)c1 | 
9 | 476 nM | 4710 nM | CC(=O)Nc1cccc(-c2ccc(Cc3ocnc3C(=O)NCCc3ccncc3)cc2)c1 | 
10 | 66 nM | 561 nM | CC(=O)Nc1cccc(-c2ccc(Cc3ocnc3C(=O)NCc3ccccc3)cc2)c1 | remaining at 0.5 h [3]: 63%; remaining at 0.5 h [4]: 33%
11 | 358 nM | 331 nM | CC(=O)Nc1cccc(-c2ccc(Cc3ocnc3C(=O)N[C@H]3C[C@@H]3c3ccccc3)cc2)c1 | 
12 | 3310 nM | 12200 nM | CNC(=O)c1ncoc1Cc1ccc(-c2cccc(NC(C)=O)c2)cc1 | 
13 | 3310 nM | 34100 nM | CC(=O)Nc1cccc(-c2ccc(Cc3ocnc3C(=O)NCCN(C)C)cc2)c1 | 
14 | 16 nM | 476 nM | CC(=O)Nc1cccc(-c2ccc(Cc3ocnc3C(=O)N[C@@H](Cc3ccccc3)C(=O)O)cc2)c1 | IC50 (Cytochrome P450 2D6): > 20000 nM; IC50 (Cytochrome P450 1A2): > 20000 nM; remaining at 0.5 h [3]: 100%; inhibition at 20 µM (hERG (KCNH2)): 5%; IC50 (Cytochrome P450 3A4): > 20000 nM; Papp [5]: 5.5 ×10⁻⁶ cm/s; IC50 (Cytochrome P450 2C9): 5100 nM; IC50 [6]: 24000 nM; remaining at 0.5 h [4]: 91%; IC50 (Cytochrome P450 2C19): > 20000 nM; IC50 [7]: 32000 nM
15 | 741 nM | 4950 nM | CC(=O)Nc1cccc(-c2ccc(Cc3ocnc3C(=O)NCCc3cccnc3)cc2)c1 | 
16 | 278 nM | 1230 nM | CC(=O)Nc1cccc(-c2ccc(Cc3ocnc3C(=O)NC(C)c3ccccc3)cc2)c1 (racemic) | 
17 |  | 77 nM | CC(=O)Nc1cccc(-c2ccc(Cc3ocnc3C(=O)NCC(C)c3ccccc3)cc2)c1 (racemic) | 

From ChEMBL document CHEMBL1148848, “Discovery and preliminary evaluation of 5-(4-phenylbenzyl)oxazole-4-carboxamides as prostacyclin receptor antagonists” (Bioorg Med Chem Lett, 2007)
